For three compounds, selectivity ratio and inhibition results are on record in ChEMBL document CHEMBL1914443, “Inhibition of c-Kit, VEGFR-2 (KDR), and ABCG2 by analogues of OSI-930” (Bioorg Med Chem Lett, 2011).

Bounds are passed on as bounds.

Series [1] deals with T1, ABCG2 (Homo sapiens, UniProt Q9UNQ0).
T1 sequence (Q9UNQ0 whole entry): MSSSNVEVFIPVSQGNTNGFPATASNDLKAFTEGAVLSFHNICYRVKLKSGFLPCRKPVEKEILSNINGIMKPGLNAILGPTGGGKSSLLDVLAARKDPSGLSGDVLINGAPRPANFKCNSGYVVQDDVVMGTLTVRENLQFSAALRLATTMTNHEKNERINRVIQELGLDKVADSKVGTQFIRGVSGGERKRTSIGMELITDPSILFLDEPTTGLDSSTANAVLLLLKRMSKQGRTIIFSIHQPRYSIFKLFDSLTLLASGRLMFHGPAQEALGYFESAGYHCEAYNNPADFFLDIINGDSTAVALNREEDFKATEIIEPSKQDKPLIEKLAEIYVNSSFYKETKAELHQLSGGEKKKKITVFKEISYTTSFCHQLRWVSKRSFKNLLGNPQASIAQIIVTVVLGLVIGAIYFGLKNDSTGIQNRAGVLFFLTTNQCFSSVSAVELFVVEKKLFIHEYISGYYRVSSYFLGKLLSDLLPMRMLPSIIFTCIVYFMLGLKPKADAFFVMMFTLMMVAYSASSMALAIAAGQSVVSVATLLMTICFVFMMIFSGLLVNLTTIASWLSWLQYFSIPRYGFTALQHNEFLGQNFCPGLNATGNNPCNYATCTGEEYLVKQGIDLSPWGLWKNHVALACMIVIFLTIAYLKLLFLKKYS
As to the kind of experiment: Inhibition of ATP-dependent ABCG2 pump assessed as ratio of compound IC50 for HEK/ABCG2-482-R2 cells to IC50 for HEK293/pcDNA3.1 cells after 72 hrs by MTT assay. The following applies: HEK/ABCG2-482-R2 cells versus HEK293/pcDNA3.1 cells, read-out: Ratio IC50. The essentials: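 Fold-resistance was calculated as mitoxantrone IC50 in HEK/ABCG2-482-R2 (wild-type ABCG2-transfected) cells divided by mitoxantrone IC50 in HEK293/pcDNA3 parental cells, with or without analogue at 10 μM. FTC at 2.5 μM served as the reference. Cell survival was measured by MTT. Results are means ± SD of at least three independent experiments, each run in triplicate.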

Series [2] addresses T2, Mast/stem cell growth factor receptor Kit (Homo sapiens, UniProt P10721). As to the kind of experiment: Inhibition of c-Kit using Tyr 06 peptide as substrate at 10 uM after 60 mins by Z'-LYTE assay.
Series [3] deals with Platelet-derived growth factor receptor alpha (Homo sapiens) (UniProt P16234). As to the kind of experiment: Inhibition of PDGFRalpha using Tyr 04 peptide as substrate at 10 uM after 60 mins by Z'-LYTE assay.
In series [4] the target is Platelet-derived growth factor receptor beta (Homo sapiens) (UniProt P09619). The experiment in a line: Inhibition of PDGFRbeta using Tyr 04 peptide as substrate at 10 uM after 60 mins by Z'-LYTE assay.
Series [5] has as its target Receptor-type tyrosine-protein kinase FLT3 (Homo sapiens) (UniProt P36888). The experiment in a line: Inhibition of Flt3 using Tyr 02 peptide as substrate at 10 uM after 60 mins by Z'-LYTE assay.
Series [6] addresses T3, Vascular endothelial growth factor receptor 2 (Homo sapiens, UniProt P35968). As to the kind of experiment: Inhibition of KDR using Tyr 01 peptide as substrate at 10 uM after 60 mins by Z'-LYTE assay.
For series [7], the target named is Vascular endothelial growth factor receptor 1 (Homo sapiens) (UniProt P17948). As to the kind of experiment: Inhibition of VEGFR1 using Tyr 04 peptide as substrate at 10 uM after 60 mins by Z'-LYTE assay.
The target of series [8] is Vascular endothelial growth factor receptor 3 (Homo sapiens) (UniProt P35916). The experiment in a line: Inhibition of VEGFR3 using Tyr 04 peptide as substrate at 10 uM after 60 mins by Z'-LYTE assay.
Chain of Vascular endothelial growth factor receptor 3 (Homo sapiens) (P35916 whole entry): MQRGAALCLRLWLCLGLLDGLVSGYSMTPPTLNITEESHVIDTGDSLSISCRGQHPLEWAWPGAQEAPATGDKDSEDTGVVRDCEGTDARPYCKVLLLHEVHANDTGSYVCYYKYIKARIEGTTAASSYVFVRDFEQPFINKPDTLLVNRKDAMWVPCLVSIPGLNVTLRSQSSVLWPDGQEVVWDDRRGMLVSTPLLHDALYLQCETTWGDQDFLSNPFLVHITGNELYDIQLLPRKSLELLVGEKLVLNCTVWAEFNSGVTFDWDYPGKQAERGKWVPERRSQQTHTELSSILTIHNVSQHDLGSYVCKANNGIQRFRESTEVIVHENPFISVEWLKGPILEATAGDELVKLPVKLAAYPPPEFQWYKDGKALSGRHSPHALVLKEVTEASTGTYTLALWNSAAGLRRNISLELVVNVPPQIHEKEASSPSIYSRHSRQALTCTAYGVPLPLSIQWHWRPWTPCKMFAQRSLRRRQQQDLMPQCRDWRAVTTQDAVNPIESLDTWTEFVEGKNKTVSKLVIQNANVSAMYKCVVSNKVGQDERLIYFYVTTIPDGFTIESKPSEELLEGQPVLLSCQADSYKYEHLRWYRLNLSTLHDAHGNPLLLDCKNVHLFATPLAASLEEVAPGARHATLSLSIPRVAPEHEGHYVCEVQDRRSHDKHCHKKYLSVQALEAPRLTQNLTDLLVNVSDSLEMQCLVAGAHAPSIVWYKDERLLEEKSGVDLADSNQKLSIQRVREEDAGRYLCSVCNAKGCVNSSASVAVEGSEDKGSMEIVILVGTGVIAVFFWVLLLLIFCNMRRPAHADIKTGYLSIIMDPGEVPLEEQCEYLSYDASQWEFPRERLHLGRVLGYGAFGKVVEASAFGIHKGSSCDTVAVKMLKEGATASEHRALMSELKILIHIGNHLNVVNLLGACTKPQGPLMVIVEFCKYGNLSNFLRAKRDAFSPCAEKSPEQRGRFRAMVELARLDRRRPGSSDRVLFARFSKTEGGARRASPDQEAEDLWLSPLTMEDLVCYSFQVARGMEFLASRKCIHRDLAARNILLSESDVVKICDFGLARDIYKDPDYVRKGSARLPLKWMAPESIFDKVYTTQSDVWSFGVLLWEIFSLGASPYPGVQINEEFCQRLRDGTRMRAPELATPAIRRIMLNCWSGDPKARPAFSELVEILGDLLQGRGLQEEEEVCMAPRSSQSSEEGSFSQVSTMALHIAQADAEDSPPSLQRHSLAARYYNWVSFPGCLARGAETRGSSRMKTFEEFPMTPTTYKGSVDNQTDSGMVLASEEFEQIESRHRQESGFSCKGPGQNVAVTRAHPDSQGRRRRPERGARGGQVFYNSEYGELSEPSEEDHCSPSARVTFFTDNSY
For series [9], the target named is Angiopoietin-1 receptor (Homo sapiens) (UniProt Q02763). The experiment in a line: Inhibition of Tie-2 using Tyr 05 peptide as substrate at 10 uM after 60 mins by Z'-LYTE assay.
Series [10] has as its target Platelet-derived growth factor receptor alpha (Homo sapiens) (UniProt P16234). As to the kind of experiment: Inhibition of PDGFRalpha using Tyr 04 peptide as substrate at 1 uM after 60 mins by Z'-LYTE assay.
Series [11] deals with T2, Mast/stem cell growth factor receptor Kit. The experiment in a line: Inhibition of c-Kit using Tyr 06 peptide as substrate at 1 uM after 60 mins by Z'-LYTE assay.
Series [12] concerns the target Platelet-derived growth factor receptor beta (Homo sapiens) (UniProt P09619). The experiment in a line: Inhibition of PDGFRbeta using Tyr 04 peptide as substrate at 1 uM after 60 mins by Z'-LYTE assay.
Series [13] addresses Receptor-type tyrosine-protein kinase FLT3 (Homo sapiens) (UniProt P36888). The experiment in a line: Inhibition of Flt3 using Tyr 02 peptide as substrate at 1 uM after 60 mins by Z'-LYTE assay.
Series [14] concerns the target T3, Vascular endothelial growth factor receptor 2. The experiment in a line: Inhibition of KDR using Tyr 01 peptide as substrate at 1 uM after 60 mins by Z'-LYTE assay.
Series [15] concerns the target Vascular endothelial growth factor receptor 1 (Homo sapiens) (UniProt P17948). The experiment in a line: Inhibition of VEGFR1 using Tyr 04 peptide as substrate at 1 uM after 60 mins by Z'-LYTE assay.
Series [16] addresses Vascular endothelial growth factor receptor 3 (Homo sapiens) (UniProt P35916). The experiment in a line: Inhibition of VEGFR3 using Tyr 04 peptide as substrate at 1 uM after 60 mins by Z'-LYTE assay.
In series [17] the target is Angiopoietin-1 receptor (Homo sapiens) (UniProt Q02763). As to the kind of experiment: Inhibition of Tie-2 using Tyr 05 peptide as substrate at 1 uM after 60 mins by Z'-LYTE assay.

T3 sequence (P35968 whole entry): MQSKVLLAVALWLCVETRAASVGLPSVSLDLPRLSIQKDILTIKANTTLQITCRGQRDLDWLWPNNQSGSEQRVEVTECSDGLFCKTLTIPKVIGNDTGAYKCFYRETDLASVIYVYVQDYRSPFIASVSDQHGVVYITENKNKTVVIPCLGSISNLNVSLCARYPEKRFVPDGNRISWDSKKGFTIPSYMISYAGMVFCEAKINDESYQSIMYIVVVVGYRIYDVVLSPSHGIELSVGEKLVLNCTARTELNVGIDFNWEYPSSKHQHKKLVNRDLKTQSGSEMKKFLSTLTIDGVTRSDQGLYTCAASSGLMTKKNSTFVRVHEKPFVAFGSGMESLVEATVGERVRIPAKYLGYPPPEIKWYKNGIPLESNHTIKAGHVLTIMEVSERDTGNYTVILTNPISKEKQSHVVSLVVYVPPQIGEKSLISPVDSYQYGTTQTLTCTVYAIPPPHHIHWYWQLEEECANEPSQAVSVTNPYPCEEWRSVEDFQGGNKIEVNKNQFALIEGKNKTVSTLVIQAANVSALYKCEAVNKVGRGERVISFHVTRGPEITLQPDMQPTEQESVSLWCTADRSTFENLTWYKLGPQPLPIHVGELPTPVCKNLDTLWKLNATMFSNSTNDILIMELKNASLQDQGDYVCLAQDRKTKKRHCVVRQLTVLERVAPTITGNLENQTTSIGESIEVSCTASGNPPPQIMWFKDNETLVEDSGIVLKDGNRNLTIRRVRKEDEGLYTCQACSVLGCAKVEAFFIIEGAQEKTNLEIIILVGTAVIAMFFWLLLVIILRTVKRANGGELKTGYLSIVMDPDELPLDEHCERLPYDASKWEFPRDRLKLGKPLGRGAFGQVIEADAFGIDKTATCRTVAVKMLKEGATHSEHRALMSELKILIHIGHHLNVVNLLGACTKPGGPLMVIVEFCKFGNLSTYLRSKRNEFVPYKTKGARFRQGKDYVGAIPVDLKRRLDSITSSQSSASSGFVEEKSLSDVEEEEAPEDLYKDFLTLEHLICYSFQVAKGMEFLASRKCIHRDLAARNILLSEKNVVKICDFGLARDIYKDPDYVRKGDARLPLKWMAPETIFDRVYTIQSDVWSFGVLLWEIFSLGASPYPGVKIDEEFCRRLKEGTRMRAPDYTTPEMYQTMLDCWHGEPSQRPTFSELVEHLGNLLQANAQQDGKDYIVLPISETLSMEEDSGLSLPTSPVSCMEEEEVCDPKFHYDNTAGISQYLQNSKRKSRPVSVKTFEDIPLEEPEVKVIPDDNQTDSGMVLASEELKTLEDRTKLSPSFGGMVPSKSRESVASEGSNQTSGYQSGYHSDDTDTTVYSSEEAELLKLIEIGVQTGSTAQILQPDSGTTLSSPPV
T2 sequence (P10721 whole entry): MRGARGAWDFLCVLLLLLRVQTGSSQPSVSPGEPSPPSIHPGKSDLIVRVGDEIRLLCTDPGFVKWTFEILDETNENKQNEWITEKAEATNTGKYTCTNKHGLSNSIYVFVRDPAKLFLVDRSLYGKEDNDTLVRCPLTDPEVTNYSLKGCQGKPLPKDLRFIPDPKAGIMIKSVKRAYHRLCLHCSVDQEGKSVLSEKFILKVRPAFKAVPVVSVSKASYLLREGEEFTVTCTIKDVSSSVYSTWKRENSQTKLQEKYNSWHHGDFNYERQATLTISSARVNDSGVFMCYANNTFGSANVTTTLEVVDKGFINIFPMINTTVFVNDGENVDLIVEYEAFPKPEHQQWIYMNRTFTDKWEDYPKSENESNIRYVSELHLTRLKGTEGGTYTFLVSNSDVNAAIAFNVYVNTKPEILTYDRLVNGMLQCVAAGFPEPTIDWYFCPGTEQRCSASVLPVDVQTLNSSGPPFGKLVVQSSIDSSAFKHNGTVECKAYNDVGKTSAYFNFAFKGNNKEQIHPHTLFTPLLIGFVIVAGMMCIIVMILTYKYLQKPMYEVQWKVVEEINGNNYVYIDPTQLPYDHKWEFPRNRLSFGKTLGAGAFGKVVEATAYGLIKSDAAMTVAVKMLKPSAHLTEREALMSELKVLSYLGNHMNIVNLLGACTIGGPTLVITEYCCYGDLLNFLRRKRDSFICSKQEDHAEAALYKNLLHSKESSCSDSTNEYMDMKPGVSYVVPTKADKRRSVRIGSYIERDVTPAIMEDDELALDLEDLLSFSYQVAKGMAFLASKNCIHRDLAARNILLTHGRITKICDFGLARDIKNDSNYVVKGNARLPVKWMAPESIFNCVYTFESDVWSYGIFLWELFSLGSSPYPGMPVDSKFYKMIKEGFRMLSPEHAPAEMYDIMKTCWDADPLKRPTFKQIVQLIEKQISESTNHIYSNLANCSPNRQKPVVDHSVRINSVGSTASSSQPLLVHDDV
Chain of Receptor-type tyrosine-protein kinase FLT3 (Homo sapiens) (P36888 whole entry): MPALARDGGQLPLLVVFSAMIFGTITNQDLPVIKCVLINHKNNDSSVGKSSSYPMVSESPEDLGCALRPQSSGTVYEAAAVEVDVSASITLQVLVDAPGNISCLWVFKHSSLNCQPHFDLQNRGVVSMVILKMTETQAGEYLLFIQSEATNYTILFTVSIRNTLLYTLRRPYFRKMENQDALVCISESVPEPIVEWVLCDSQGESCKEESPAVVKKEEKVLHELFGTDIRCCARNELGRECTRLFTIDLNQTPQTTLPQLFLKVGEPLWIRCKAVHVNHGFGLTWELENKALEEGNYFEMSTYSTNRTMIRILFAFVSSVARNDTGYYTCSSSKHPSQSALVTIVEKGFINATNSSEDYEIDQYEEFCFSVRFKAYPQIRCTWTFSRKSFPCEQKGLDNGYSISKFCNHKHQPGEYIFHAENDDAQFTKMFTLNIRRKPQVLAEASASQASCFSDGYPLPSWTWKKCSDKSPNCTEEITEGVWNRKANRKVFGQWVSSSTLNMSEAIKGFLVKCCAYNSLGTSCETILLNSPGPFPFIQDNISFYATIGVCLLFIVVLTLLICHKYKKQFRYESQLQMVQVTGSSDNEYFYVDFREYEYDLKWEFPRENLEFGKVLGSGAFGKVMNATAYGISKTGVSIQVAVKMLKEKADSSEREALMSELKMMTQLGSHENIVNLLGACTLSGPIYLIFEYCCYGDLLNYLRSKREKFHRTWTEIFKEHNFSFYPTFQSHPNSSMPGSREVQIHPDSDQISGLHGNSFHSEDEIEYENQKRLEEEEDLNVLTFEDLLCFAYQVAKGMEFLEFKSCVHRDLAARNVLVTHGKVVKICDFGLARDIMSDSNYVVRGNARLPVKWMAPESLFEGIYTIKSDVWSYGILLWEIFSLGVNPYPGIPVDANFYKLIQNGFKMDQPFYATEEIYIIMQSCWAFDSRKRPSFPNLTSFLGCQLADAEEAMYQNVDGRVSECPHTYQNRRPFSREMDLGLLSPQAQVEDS

Regarding `O=C1c2c(O)ccc(O)c2C(=O)c2c(NCCNCCO)ccc(NCCNCCO)c21` [MITOXANTRONE], the selectivity ratio at 72 h in series [1] stood at 15.3.
Regarding `O=C(Nc1ccc(OC(F)(F)F)cc1)c1sccc1NCc1ccccc1[N+](=O)[O-]`, the inhibition in series [2], in series [3], in series [4], in series [5], in series [6] and in series [7] was less than 40% throughout. Further, the inhibition in series [8], in [9], in [10], in [11], in series [12] and in [13] was less than 40% in each case. Moreover, the inhibition in series [14], in series [15], in [16] and in [17] was less than 40% each time.
For `O=C(Nc1ccc(OC(F)(F)F)cc1)c1sccc1NCc1ccccc1N=C=S`, the inhibition in series [2], in series [3], in series [4], in series [5], in series [6] and in series [7] was less than 40% each time. Moreover, the inhibition in series [8], in series [9], in [10], in series [11], in [12] and in [13] was less than 40% each time. Also, the inhibition in series [14], in series [15], in series [16] and in series [17] was less than 40% each time.
